Data taken from article PMC2711440 (Nature, 2009).

Tests used:
Type in all cases: cell-based
[1] = test system: NR1wt/NR2D-ΔNTD receptors; assay: Kinetics of inhibition by MK-801, oocyte voltage-clamp; conditions: trace of Fig. 1f
[2] = test system: NR1wt/NR2A-(2D NTD+L) receptors; assay: as above; conditions: NR2A-(2D NTD+L) vs NR2Awt
[3] = target: T1, NR1wt/NR2Dwt receptors (Rattus norvegicus, UniProt P35439+Q62645); assay: as above; conditions: trace of Fig. 1f
[4] = test system: NR1wt/NR2D-(2A NTD+L) receptors; assay: as above; conditions: trace of Fig. 1f
[5] = test system: NR1-A652C/NR2D-ΔNTD receptors; assay: MTSEA-induced potentiation of currents; conditions: NR2D-ΔNTD vs NR2D
[6] = test system: NR1-A652C/NR2A-(2D NTD+L) receptors; assay: MTSEA-induced potentiation of currents; conditions: NR2A-(2D NTD+L) vs NR2Awt
[7] = target: NR1-A652C/NR2D receptors (Homo sapiens, UniProt O15399+Q05586, A652C); assay: MTSEA-induced potentiation of currents; conditions: NR2D-containing receptors (NR1-A652C)
[8] = target: NR1wt/NR2B-(2A NTD) receptors; assay: Zinc sensitivity
Outline: (§1)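 Two-electrode voltage clamp was run at −60 mV at room temperature on oocytes nuclear-injected with NR1 and NR2 cDNAs (10 ng/µl, 1:1). […] Free zinc was buffered with tricine 10 mM (1 nM–1 µM) or ADA 1 mM (0.1–100 nM), and "0" zinc contained 10 µM DTPA. Dose-response curves gave IC50 and maximal inhibition.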

[9] = target: NR1wt/NR2D-(2A NTD+L) receptors; assay: Zinc sensitivity
Outline: as §1

[10] = test system: receptors incorporating NR1wt and NR2Awt, NR2Bwt, NR2Dwt, NR2B-(2A NTD), NR2B-(2A NTD+L) or NR2D-(2A NTD+L); assay: Zinc sensitivity; conditions: zinc dose-response, all constructs of Fig. 3a
Outline: as §1

[11] = target: NR1wt/NR2Awt receptors (Homo sapiens, UniProt Q05586+Q12879); assay: Zinc sensitivity
Sequence of NR1wt/NR2Awt receptors (Q12879 23-1464, other chains not shown): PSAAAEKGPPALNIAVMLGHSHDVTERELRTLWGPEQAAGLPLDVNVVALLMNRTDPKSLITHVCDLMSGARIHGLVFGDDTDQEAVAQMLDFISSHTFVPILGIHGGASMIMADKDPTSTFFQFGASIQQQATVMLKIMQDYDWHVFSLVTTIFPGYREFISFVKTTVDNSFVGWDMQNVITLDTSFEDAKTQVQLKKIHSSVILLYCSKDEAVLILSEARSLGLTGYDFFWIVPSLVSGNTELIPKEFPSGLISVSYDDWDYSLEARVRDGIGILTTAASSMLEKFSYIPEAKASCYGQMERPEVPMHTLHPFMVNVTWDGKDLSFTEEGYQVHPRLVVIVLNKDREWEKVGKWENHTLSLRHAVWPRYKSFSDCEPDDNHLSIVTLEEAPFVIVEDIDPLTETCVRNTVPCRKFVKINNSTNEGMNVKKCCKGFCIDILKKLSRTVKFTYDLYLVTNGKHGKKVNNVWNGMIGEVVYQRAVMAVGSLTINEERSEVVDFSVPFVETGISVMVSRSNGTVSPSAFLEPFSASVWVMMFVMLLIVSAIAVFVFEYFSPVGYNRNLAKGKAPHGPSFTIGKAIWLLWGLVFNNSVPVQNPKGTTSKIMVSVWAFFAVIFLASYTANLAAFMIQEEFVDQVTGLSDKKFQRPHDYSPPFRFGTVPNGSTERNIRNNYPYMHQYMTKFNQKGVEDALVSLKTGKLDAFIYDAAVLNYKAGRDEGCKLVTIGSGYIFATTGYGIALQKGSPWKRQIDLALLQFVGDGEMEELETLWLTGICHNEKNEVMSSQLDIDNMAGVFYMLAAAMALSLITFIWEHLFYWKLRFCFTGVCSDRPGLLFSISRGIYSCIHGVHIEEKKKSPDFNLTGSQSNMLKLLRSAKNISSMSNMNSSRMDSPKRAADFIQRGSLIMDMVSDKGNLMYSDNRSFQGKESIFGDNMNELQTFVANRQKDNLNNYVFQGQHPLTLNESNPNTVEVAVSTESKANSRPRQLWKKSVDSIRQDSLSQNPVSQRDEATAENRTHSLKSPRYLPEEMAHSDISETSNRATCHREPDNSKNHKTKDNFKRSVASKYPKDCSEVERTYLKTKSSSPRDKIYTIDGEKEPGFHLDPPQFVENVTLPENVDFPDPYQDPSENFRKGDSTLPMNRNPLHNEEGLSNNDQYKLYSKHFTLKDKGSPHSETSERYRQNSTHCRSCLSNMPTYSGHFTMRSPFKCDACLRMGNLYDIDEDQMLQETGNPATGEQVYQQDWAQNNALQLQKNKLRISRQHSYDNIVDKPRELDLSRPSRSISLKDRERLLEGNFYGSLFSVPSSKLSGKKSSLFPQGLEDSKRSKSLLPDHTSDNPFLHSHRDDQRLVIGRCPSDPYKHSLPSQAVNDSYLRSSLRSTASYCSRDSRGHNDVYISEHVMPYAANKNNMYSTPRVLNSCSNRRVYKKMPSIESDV
Outline: as §1

[12] = target: NR1wt/NR2B-(2A NTD+L) receptors; assay: Zinc sensitivity
Outline: as §1

[13] = target: NR1wt/NR2Bwt receptors (Homo sapiens, UniProt Q05586+Q13224); assay: Zinc sensitivity
Sequence of NR1wt/NR2Bwt receptors (Q13224 27-1484, other chains not shown): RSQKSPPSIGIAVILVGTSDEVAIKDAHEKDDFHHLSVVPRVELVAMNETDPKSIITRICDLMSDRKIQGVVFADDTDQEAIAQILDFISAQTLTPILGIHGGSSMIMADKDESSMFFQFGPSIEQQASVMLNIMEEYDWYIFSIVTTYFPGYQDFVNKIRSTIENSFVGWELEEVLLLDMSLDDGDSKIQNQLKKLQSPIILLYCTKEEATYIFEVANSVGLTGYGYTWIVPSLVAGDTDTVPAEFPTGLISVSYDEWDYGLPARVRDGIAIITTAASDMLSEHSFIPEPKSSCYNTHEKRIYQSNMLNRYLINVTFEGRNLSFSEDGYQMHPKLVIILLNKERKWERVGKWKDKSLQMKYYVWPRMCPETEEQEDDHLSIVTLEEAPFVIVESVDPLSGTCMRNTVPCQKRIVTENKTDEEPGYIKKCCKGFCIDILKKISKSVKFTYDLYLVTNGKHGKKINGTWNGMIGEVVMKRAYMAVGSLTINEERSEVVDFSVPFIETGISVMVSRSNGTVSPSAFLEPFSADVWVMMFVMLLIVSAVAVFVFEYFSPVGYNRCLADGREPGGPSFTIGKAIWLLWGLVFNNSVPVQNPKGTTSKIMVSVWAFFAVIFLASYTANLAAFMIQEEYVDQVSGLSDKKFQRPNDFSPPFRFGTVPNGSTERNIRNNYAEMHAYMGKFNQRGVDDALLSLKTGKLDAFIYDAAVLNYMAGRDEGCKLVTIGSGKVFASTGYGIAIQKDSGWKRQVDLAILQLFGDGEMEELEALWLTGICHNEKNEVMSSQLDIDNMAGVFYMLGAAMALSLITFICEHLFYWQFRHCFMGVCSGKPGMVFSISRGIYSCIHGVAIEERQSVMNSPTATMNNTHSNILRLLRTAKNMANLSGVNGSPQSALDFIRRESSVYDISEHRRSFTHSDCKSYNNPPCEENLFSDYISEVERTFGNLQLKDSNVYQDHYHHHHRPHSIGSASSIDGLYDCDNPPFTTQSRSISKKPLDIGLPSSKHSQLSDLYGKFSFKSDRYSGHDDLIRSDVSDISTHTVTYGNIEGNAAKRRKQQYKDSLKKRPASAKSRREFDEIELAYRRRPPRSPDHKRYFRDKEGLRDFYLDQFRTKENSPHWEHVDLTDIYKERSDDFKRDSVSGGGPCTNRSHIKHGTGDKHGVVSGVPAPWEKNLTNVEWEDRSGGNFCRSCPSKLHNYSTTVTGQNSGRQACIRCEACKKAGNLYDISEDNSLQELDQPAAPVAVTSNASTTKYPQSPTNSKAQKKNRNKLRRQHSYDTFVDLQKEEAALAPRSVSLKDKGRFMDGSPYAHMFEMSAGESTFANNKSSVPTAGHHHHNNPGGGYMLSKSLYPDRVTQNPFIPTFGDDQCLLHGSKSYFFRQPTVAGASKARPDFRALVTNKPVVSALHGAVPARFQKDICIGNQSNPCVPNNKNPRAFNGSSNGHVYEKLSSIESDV
Outline: as §1

[14] = target: T1, NR1wt/NR2Dwt receptors; assay: Zinc sensitivity
Outline: as §1

T1 sequence (Q62645 28-1323, other chains not shown): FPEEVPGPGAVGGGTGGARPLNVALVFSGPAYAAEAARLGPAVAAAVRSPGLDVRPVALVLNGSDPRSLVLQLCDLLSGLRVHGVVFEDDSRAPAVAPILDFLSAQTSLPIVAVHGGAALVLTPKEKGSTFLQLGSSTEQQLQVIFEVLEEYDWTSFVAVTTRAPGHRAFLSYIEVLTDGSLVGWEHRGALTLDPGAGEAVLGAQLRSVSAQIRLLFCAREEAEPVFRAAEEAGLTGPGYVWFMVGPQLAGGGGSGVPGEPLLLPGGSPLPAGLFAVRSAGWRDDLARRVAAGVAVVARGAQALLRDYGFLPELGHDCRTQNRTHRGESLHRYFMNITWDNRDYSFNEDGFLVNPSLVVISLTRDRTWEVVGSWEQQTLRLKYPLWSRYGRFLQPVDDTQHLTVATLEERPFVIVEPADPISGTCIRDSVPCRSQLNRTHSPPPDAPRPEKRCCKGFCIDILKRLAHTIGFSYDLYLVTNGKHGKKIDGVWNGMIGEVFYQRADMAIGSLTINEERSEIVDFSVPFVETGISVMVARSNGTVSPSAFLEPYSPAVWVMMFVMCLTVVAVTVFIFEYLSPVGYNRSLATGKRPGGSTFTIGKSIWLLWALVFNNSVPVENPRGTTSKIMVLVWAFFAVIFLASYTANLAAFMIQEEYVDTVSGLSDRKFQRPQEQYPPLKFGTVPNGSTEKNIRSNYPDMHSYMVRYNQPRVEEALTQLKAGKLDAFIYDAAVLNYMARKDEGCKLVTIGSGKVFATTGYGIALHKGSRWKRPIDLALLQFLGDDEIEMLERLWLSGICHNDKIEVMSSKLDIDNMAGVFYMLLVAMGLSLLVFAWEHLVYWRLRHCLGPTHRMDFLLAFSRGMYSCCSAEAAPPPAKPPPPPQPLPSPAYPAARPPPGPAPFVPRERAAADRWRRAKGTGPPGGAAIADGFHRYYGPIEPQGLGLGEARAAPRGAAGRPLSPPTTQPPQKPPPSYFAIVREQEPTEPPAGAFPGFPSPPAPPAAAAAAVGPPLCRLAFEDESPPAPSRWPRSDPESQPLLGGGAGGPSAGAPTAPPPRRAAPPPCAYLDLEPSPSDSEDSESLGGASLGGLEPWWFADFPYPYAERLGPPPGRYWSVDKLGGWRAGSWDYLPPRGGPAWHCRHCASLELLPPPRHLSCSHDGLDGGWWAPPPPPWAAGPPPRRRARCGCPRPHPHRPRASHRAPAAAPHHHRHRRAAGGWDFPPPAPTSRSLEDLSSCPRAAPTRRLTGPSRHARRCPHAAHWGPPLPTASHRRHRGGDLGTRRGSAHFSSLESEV

## C[C@]12N[C@H](Cc3ccccc31)c1ccccc12 [MK-801]
[1]
  τon of inhibition by MK-801: 5.7 s
[2]
  MK-801 inhibition slower than at NR2Awt-containing receptors: 15 fold
[3]
  τon of inhibition by MK-801: 32 s
[4]
  τon of inhibition by MK-801: 1.6 s

## Br.CS(=O)(=O)SCCN [MTSEA, 2-aminoethylmethanethiosulfonatehydrobromide]
[5]
  Decrease in MTSEA potentiation on deleting the NR2D-NTD: 4 fold
[6]
  Higher MTSEA-potentiation than NR2Awt-containing receptors: 17 fold
[7]
  MTSEA-induced potentiation: ~ 300 fold

## [Zn+2] [Zinc, zinc]
[8]
  IC50: 0.2 nM
  Inhibmax: 83%
[9]
  IC50: 1.5 nM
  Inhibmax: 90%
[10]
  nH: 0.9–1.2
[11]
  IC50: 7.5 nM
  Inhibmax: 81%
[12]
  IC50: 5.4 nM
  Inhibmax: 86%
[13]
  IC50: 720 nM
  Inhibmax: 98%
[14]
  IC50: 7800 nM
  Inhibmax: 100%
